In all, about 2,500 compounds went through this assay and about 460 (18%) were called active.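 Rule for the calls: active = mean activation above a cutoff of low control average plus 3 SD from the earlier screen (cut at about 12% in these data); inactive = the rest.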 These entries were drawn from the full list.

The experiment is described as follows: IANBD-channel fluorescence artefacts in buffer – biochemical, artefact control for cardiac RTF calcium sensitizer project, confirmation (AID 504382). As to conditions: IANBD fluorescence interference counterscreen, EC20 Ca2+, at 7.2 µM, hits give high values, scaled: EC20 calcium 0, EC100 calcium 100. In a few lines: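 Medium: MOPS buffer, 190 mM, with KCl, MgCl2, EGTA, NTA, DTT, pH 7.20; Dosing: one dose of 7.2 µM, 0.7% DMSO; Probe or stimulus: calcium at EC20 level, 0.472 mM final; Incubation: 15 min, 25 °C; Evaluation: compound fluorescence interference relative to control well signal range; Signal: fluorescence, 480/540 nm.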
As for `O=C(Nc1ccc(C(=O)N2CCOCC2)cc1)Nc1cccc(Cl)c1`, the fluorescence artifact activation is 8.09% (inactive).

For `COc1cccc(C2C(C#N)=C(N)Oc3cc(C)oc(=O)c32)c1OC` (centres undefined), the fluorescence artifact activation was 6.53% (inactive). The figure for `CCN1C(=O)/C(=C\C=C2/C=CC=CN2CC)SC1=S` is 104% (active); for `COC(=O)CNC(=O)COC(=O)c1cc(F)c(F)cc1Cl` it is 0.55% (inactive). On to `COc1ccccc1C(=O)NN(C)C1=NS(=O)(=O)c2ccccc21`, for which the fluorescence artifact activation was 0.12% (inactive).

Take `NC(=O)c1ccc(NC(=O)COC(=O)c2c3c(nc4ccccc24)/C(=C\c2ccc4c(c2)OCO4)CCC3)cc1`: the fluorescence artifact activation is 0.16% (inactive). With `O=C(c1ccc(Cn2cc([N+](=O)[O-])cn2)o1)N1N=C(C(F)F)CC1(O)C(F)F` (centres undefined), the fluorescence artifact activation was 3.96% (inactive). The figure for `CCOc1ccc(N2C(=O)CC(SCc3nc4ccccc4[nH]3)C2=O)cc1` (centres undefined) is 0.12% (inactive); for `CCc1ccccc1NC(=O)COc1ccc2c(=O)c(Oc3cc(C)ccc3C)coc2c1` it is 664% (active); for `CCOc1ccc2noc3c2c1C(=O)c1ccccc1-3` it is 0.02% (inactive). Consider `O=C(COC(=O)C1(c2ccccc2F)CCCC1)Nc1ncc(C(F)(F)F)cc1Cl`, for which the fluorescence artifact activation is -0.01% (inactive). The figure for `CCOC(=O)/C(=C/C=C1\Sc2cc(OCC)c(OCC)cc2N1CC)C(C)=O` is 5.45% (inactive). The figure for `Cc1cc(C)c(C(N)=O)c(Nc2ccc(F)cc2)n1` is 0.09% (inactive).

For the compound `Cc1cc(C)cc(C(=O)NC(CC(N)=O)c2ccc(N3CCCCCC3)c([N+](=O)[O-])c2)c1` (centres undefined), the fluorescence artifact activation is 0.1% (inactive).

Turning to `COc1ccc(C2=NS(=O)(=O)N(C)C(C(=O)NC3CCCC3)=C2)cc1`, the fluorescence artifact activation was -0.02% (inactive). On to `Cc1ccccc1-n1c(SCc2c(C)noc2C)nnc1-c1cccnc1`, for which the fluorescence artifact activation was 0.05% (inactive).

`O=C(NCCc1ccc(F)cc1)c1cccc2c1C(=O)c1ccc(N3CCC(Cc4ccccc4)CC3)cc1S2(=O)=O`: the fluorescence artifact activation was 33.5% (active). For the compound `CC1=Nc2ccccc2/C1=C/c1nc(-c2ccc(C)s2)oc1O`, the fluorescence artifact activation is 0.4% (inactive). For the compound `CN(C)c1ccc(/C=C(/C#N)C(=O)NCc2ccccc2)o1`, the fluorescence artifact activation was 2.9% (inactive). Consider `CCOc1ccc(C(C(=O)NC2CCCCC2)N(C(=O)Cc2cccs2)c2ccc(-n3cnnn3)c(OC)c2)cc1` (centres undefined), for which the fluorescence artifact activation was 0.09% (inactive). On to `O=C(COc1ccc(Cl)cc1)NCc1ccccc1`, for which the fluorescence artifact activation is 0.08% (inactive). The figure for `O=C1CC(/C=C/c2ccco2)=Nc2ccccc2N1` is 0.39% (inactive); for `O=C(O)c1ccccc1-c1ccc(/C=C2\SC(=O)N(c3ccccc3)C2=O)o1` it is 0.06% (inactive); for `CCCCCCSc1ccc([C@@H]2[C@H]3C(=O)N(CC)C(=O)[C@H]3[C@]3(C(=O)OC)CCCCN23)cc1OC` it is -0.04% (inactive). The figure for `COc1ccc(C2C(C(=O)c3ccccc3)N3c4ccccc4C=CC3C2[N+](=O)[O-])cc1` (centres undefined) is 10.3% (inactive); for `COc1cc2c(cc1[N+](=O)[O-])-c1ccccc1C2` it is 70.4% (active); for `Cc1ccc2c(CN3CCCc4ccccc43)cc(=O)oc2c1C` it is -0.04% (inactive).

With `COc1cccc(OCCCn2cc(/C=C3/C(=N)N4C=C(C)SC4=NC3=O)c3ccccc32)c1`, the fluorescence artifact activation is 0.05% (inactive). As for `O=C1N/C(=C\c2ccsc2)C(=O)N1Cc1ccc(F)cc1`, the fluorescence artifact activation is 0.11% (inactive).

Regarding `CC(C)(C)c1cc(NCc2ccccn2)n2ncc(-c3ccc(Cl)cc3)c2n1`, the fluorescence artifact activation was 0.93% (inactive). The figure for `CCCN(CCC)CC(O)Cn1cc(/C=C/C(=O)c2cccs2)c2ccccc21` (centres undefined) is 0.1% (inactive); for `COc1ccc(CC(=O)N(C)Cc2cccc(F)c2)cc1S(=O)(=O)N1CCOCC1` it is 0.26% (inactive); for `CCC(C)(C)n1nnnc1C(c1ccc(C)cc1)N1CCN(C(=O)c2ccco2)CC1` (centres undefined) it is 0.17% (inactive). Consider `CCCn1c(CN2CCN(C(=O)OCC)CC2)nc2cc(NC(=O)CC)ccc21`, for which the fluorescence artifact activation is 0.01% (inactive). With `COc1ccccc1/C=C/C=C1\Oc2c(ccc(O)c2CN2CCN(CCO)CC2)C1=O`, the fluorescence artifact activation was 11.9% (active).

Turning to `Cc1ccc(N2C(=O)C3C(C(=O)c4ccccc4)=NN(c4ccccc4)C3C2=O)cc1` (centres undefined), the fluorescence artifact activation was 5.76% (inactive).

Regarding `O=C(Nn1cnnc1)c1cc([N+](=O)[O-])cc([N+](=O)[O-])c1`, the fluorescence artifact activation is 0.03% (inactive). For `COc1ccc(Nc2cccc3ccccc23)cc1`, the fluorescence artifact activation was 53.2% (active). As for `Cc1ccc2[nH]c(C)c(/C=C/c3cc[n+](C)cc3)c2c1`, the fluorescence artifact activation was 54.8% (active). `COc1ccccc1-c1sc2ccccc2c1-c1ccc(Br)nc1`: the fluorescence artifact activation is 0.93% (inactive).

On to `O=C(c1ccc(F)cc1)N1CCN=C1c1ccccc1`, for which the fluorescence artifact activation is 0.24% (inactive). The figure for `CCC1(C)COC(c2ccc(OC)c(OC)c2)OC1` (centres undefined) is 0.06% (inactive); for `N#C/C(=C/c1ccc(N2CCCCC2)o1)C(=O)Nc1ccc(Cl)cc1` it is 36.7% (active); for `O=C(NC1CCCCC1)c1ccccc1NC(=S)NC(=O)C1CCC1` it is 8.42% (inactive). As for `O=c1[nH][nH]c(C(F)(F)F)c1C=Nc1cccc(Cl)c1`, the fluorescence artifact activation was 1.19% (inactive). Turning to `CS(=O)(=O)N(CC(=O)O)Cc1cccc(CN(CC(=O)O)S(C)(=O)=O)c1`, the fluorescence artifact activation is 0.86% (inactive). Consider `CC(C)c1nnc(N2C(=O)C(O)=C(C(=O)c3cccs3)C2c2ccccc2)s1` (centres undefined), for which the fluorescence artifact activation was 0.07% (inactive). As to `CCOc1ccc(NC(=O)/C(C#N)=C\c2ccc(N3CCCC3)c(C)c2)cc1`, the fluorescence artifact activation was 0.15% (inactive). The figure for `O=C(c1ccco1)N1CCN(c2ncnc3c(-c4ccc(Cl)cc4)nsc23)CC1` is 43.5% (active). The figure for `CSc1nnc(N(CCC#N)CCC#N)s1` is 11.2% (inactive); for `COc1cccc(CC(NC(C)=O)C(=O)NC2CCN(c3nc(C)cc(C)c3C#N)CC2)c1OC` (centres undefined) it is 6.12% (inactive). The figure for `CCCN1C(=O)S/C(=C\c2ccc(N3CCOCC3)o2)C1=O` is 0.73% (inactive); for `O=C(CS(=O)(=O)c1cn(Cc2ccc(F)cc2)c2ccccc12)N1CCOCC1` it is -0.02% (inactive). As to `CCCCNc1nc(-c2ccccc2)nc(-n2ccnc2)n1`, the fluorescence artifact activation was 1.09% (inactive). As for `O=C(NCc1cccc(C(F)(F)F)c1)c1cccc(S(=O)(=O)NCc2ccccc2)c1`, the fluorescence artifact activation is 0.02% (inactive). In the case of `Cc1ccc(S(=O)(=O)Nc2ccccc2N(C)S(=O)(=O)c2ccc(C)cc2)cc1`, the fluorescence artifact activation is 2.27% (inactive). `Cc1cc(-c2ccccc2C(=O)NC2CCCCC2)on1`: the fluorescence artifact activation was 0.27% (inactive). In the case of `C=CCn1c(C)c(/C=C/c2cc[n+](C)cc2)c2ccccc21`, the fluorescence artifact activation was 8.02% (inactive). As for `COc1ccc(Br)cc1S(=O)(=O)Nc1ncccc1C`, the fluorescence artifact activation was 24.7% (active).

Consider `CC(CC(=O)N1CCc2ccccc21)n1cccn1` (centres undefined), for which the fluorescence artifact activation is 0.19% (inactive). Take `Cc1cc(/C=C2\SC(=S)N(Cc3ccco3)C2=O)c(C)n1-c1ccccc1`: the fluorescence artifact activation was 3.1% (inactive). For `CCCCN(C(=O)c1ccc([N+](=O)[O-])o1)c1c(N)n(CCCC)c(=O)[nH]c1=O`, the fluorescence artifact activation was -0.06% (inactive). Take `COc1ccc(-c2nn(CCC(=O)O)cc2/C=C2\SC(N)=NC2=O)cc1`: the fluorescence artifact activation is 0% (inactive). With `CCC(C)(C)NC(=O)C(c1ccc(F)cc1)N(Cc1ccco1)C(=O)c1cnccn1` (centres undefined), the fluorescence artifact activation is 18.7% (active). The figure for `CCOc1ccccc1C=NNC(=O)CCCCC(=O)NN=Cc1ccccc1OCC` is 0.77% (inactive); for `O=C(NN1C(=O)/C(=C/c2ccc(O)cc2)SC1=S)c1ccccc1O` it is 0.14% (inactive); for `Fc1ccc(CNC(=S)NCc2ccc(F)cc2)cc1` it is 12.3% (active). Consider `COC(=O)c1c(NC(=O)c2ccnn2C)sc(C)c1C`, for which the fluorescence artifact activation was 0.09% (inactive).

Take `O=S(=O)(/C=C/c1ccccc1)N1CCc2ccccc2C1`: the fluorescence artifact activation was 0.07% (inactive). With `Cc1cc(C)c(NC(=S)N(C)C)c(C)c1`, the fluorescence artifact activation is 31.3% (active). Turning to `Cc1ccc(S(=O)(=O)Nc2nc3ccccc3nc2NCc2ccco2)cc1`, the fluorescence artifact activation was 2.57% (inactive). As to `COc1ccccc1C(=O)Oc1ccc2c(c1)O/C(=C\c1ccncc1)C2=O`, the fluorescence artifact activation was 8.13% (inactive). With `CCC(C)[C@H](NC(=O)N1CCC(C)CC1)C(=O)OC` (some centres undefined), the fluorescence artifact activation was -0.05% (inactive).

With `Cc1cc(C)nc(SCCCNCc2ccc(Br)cc2)n1`, the fluorescence artifact activation is -0.01% (inactive). In the case of `Cc1cc(N2CCCC2)ccc1/C=C1\NC(=S)N(C)C1=O`, the fluorescence artifact activation was 5.61% (inactive). `OCCN(CCO)c1nc(N2CCCCC2)c2nc(N(CCO)CCO)nc(N3CCCCC3)c2n1`: the fluorescence artifact activation was 11.3% (inactive). On to `CCN(CC)c1ccc2cc(-c3nnc(-c4ccccc4)o3)c(=O)oc2c1`, for which the fluorescence artifact activation was 43.7% (active). As for `CCOC(=O)C(CCCCCCC(NC(C)=O)(C(=O)OCC)C(=O)OCC)(NC(C)=O)C(=O)OCC`, the fluorescence artifact activation is -0.02% (inactive). Consider `Cn1c(=O)c2cc(NCc3ccccc3)nnc2n(C)c1=O`, for which the fluorescence artifact activation is 0.34% (inactive).

With `COC(=O)CN(c1cc(OC)ccc1OC)S(=O)(=O)c1ccc(OC)c(OC)c1`, the fluorescence artifact activation was 0.04% (inactive). As to `CC(=O)N(C(C)=O)N1C(=O)c2cccc3c(N4CCOCC4)ccc(c23)C1=O`, the fluorescence artifact activation was 0.01% (inactive). Turning to `COc1ccc2ccccc2c1C(O)c1nccn1C` (centres undefined), the fluorescence artifact activation was 10.5% (inactive).

In the case of `COc1ccc2nc3ccccc3nc2c1NC(=O)c1ccc(Br)cc1`, the fluorescence artifact activation is 59.2% (active). Turning to `CCN(CC)c1ccc(/C=C/c2cc(-c3ccccc3)c3ccccc3n2)cc1`, the fluorescence artifact activation is 3.44% (inactive). Take `CCN1C(=O)/C(=C/c2ccc(N3CCCC3)cc2)NC1=S`: the fluorescence artifact activation is 0.26% (inactive). The figure for `CC(=O)Nc1ccc(Nc2cc(N(C)C)c3nonc3c2[N+](=O)[O-])cc1` is 33.2% (active); for `Cc1ccccc1C1CC(=O)Oc2cc(O)ccc21` (centres undefined) it is 0.19% (inactive). The figure for `O=S(=O)(c1ccccc1Cl)N1CCC(Cc2ccccc2)CC1` is 0.09% (inactive).

On to `Cc1cccc(OCc2nn[nH]n2)c1C`, for which the fluorescence artifact activation is 1.02% (inactive). The figure for `Cc1cc(S(=O)(=O)NC(C)C)ccc1OCC(=O)NCc1ccccc1` is 0.08% (inactive). As to `CC(C)(C)C1(O)CC(C(F)(F)F)=NN1C(=O)CCCc1ccccc1` (centres undefined), the fluorescence artifact activation is 0.13% (inactive).

With `O=C(Nc1ccc(Cl)cn1)C1COc2ccccc2O1` (centres undefined), the fluorescence artifact activation is 14.7% (active). Take `Cc1nc2c(C#N)cnn2c2c1CCN(Cc1ccccc1)N2C`: the fluorescence artifact activation is 138% (active). Regarding `N#Cc1ccccc1OCC(=O)OCC(=O)c1ccc2c(c1)NC(=O)CO2`, the fluorescence artifact activation was 5.5% (inactive).

The values are drawn from PubChem BioAssay AID504382 (The Scripps Research Institute Molecular Screening Center, 2011).
